In PMC2229406 (The Journal of General Physiology, 1998):
Where “and” joins values, the source holds several entries; their conditions need not be identical. Equal values may be shown once. Read-outs that look alike come from different tables or passages of the source.

Tests used:
[1] = test system: sheep cardiac ryanodine receptor (RyR) channel; format: biochemical
Procedure, shortened: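 CHAPS-solubilized RyR from sheep ventricular heavy SR (30/40% sucrose interface) was reconstituted into liposomes and fused into phosphatidylethanolamine/n-decane bilayers. Both chambers held 610 mM K+, 20 mM HEPES pH 7.4 and 10 μM contaminant Ca2+, with 100 μM EMD 41000 cis. Single channels only, at 21 ± 2°C. Ryanoid added cytosolically; steady-state runs ≥6 min at +40 mV. Pmod = modified/(modified+unmodified) time; single-site nonlinear regression; mean ± SEM.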

[2] = test system: sheep cardiac ryanodine receptor (RyR) channel; settings: ref Tinker et al., 1996, cited from earlier work
[3] = +40 mV, 500 nM cytosolic, 20 min recording, single exponential fit

21-amino-9α-hydroxy-ryanodine
mean P o ± SEM in unmodified periods ([1]; 50 nM ryanoid, +40 mV, n = 5): 0.62 ± 0.15
mean P o ± SEM in unmodified periods ([1]; 100 nM ryanoid, +40 mV, n = 5): 0.71 ± 0.16
mean P o ± SEM in unmodified periods ([1]; 300 nM ryanoid, +40 mV, n = 5): 0.70 ± 0.16
modification of channel function, luminal addition ([1]; 500 nM at the luminal face, +60 or −60 mV, n = 6): no modification of gating or conductance
total valency / total voltage dependence (z on + z off) ([1]; 500 nM cytosolic): 1.98 and 2
interaction with the channel at −60 mV ([1]; 500 nM cytosolic, −60 mV): no discernible modified-conductance events
mean P o ± SEM in unmodified periods ([1]; 500 nM ryanoid, +40 mV, n = 5): 0.56 ± 0.16
k on, intercept of regression line vs P o ([1]; 700 nM cytosolic, +40 mV): 0.02 ± 0.02 s⁻¹
k on, slope vs P o ([1]; 700 nM cytosolic, +40 mV, range P o = 0–1): 0.97 ± 0.05 s⁻¹
mean P o ± SEM in unmodified periods ([1]; 700 nM ryanoid, +40 mV, n = 4): 0.73 ± 0.15
mean P o ± SEM in unmodified periods ([1]; 900 nM ryanoid, +40 mV, n = 4): 0.73 ± 0.15
mean dwell time in the modified state (τmod) [1, 3]: 4.21 s
mean dwell time in the unmodified state (τunmod) [1, 3]: 0.95 s
K d from P mod vs concentration ([1]; +40 mV, 50-900 nM cytosolic, single-site binding scheme, nonlinear regression): 105 nM
apparent rate constant for dissociation, mean value ([1]; +40 mV, independent of concentration): 0.24 ± 0.01 s⁻¹
z, voltage dependence of occurrence of the modified state ([1]; Boltzmann fit of P mod vs holding potential, 500 nM cytosolic): 2.16
Hill slope ([1]; P mod vs concentration, +40 mV): 0.99
slope of ln(rate constant) vs ln(concentration) ([1]; association, +40 mV): 0.975
modified conductance ([1]; cursors at center of noise, 610 mM K+, SEM, n = 14): 354 ± 6 pS
mean fractional conductance ± SEM ([1]; holding potential 20 mV, n = 10): 0.438 ± 0.004
mean fractional conductance ± SEM ([1]; holding potential 40 mV, n = 10): 0.440 ± 0.003
mean fractional conductance ± SEM ([1]; holding potential 60 mV, n = 10): 0.462 ± 0.003
mean P o ± SEM in unmodified periods ([1]; holding potential +20 mV, 500 nM ryanoid, n = 7): 0.65 ± 0.09
mean P o ± SEM in unmodified periods ([1]; holding potential +40 mV, 500 nM ryanoid, n = 7): 0.69 ± 0.09
mean P o ± SEM in unmodified periods ([1]; holding potential +60 mV, 500 nM ryanoid, n = 7): 0.45 ± 0.06
mean P o ± SEM in unmodified periods ([1]; holding potential −20 mV, 500 nM ryanoid, n = 6): 0.62 ± 0.15
mean fractional conductance ± SEM ([1]; holding potential −20 mV, n = 10): 0.437 ± 0.005
mean P o ± SEM in unmodified periods ([1]; holding potential −40 mV, 500 nM ryanoid, n = 5): 0.73 ± 0.13
mean fractional conductance ± SEM ([1]; holding potential −40 mV, n = 6): 0.442 ± 0.002
mean P o ± SEM in unmodified periods ([1]; holding potential −60 mV, 500 nM ryanoid, n = 5): 0.78 ± 0.17
fractional conductance ([1]; modified conductance as proportion of unmodified conductance (813 pS)): 0.44
Kd ([1]; read-out: apparent K d derived from the rate constants, +40 mV): 111 nM
z off ([1]; slope of ln(K off) vs holding potential, 500 nM cytosolic): 0.87
z on ([1]; slope of ln(K on) vs holding potential, 500 nM cytosolic): 1.11

CC(C)[C@@]1(O)[C@@H](O)[C@@]2(O)[C@@]3(C)C[C@]4(O)O[C@@]5([C@H](O)[C@@H](C)CC[C@]35O)[C@@]2(O)[C@]14C [ryanodol]
voltage dependence of channel modification ([2]; +60 vs −60 mV): more likely to occur and are longer lasting at a holding potential of +60 than −60 mV
amplitude of reduced conductance state, of the normal unmodified conductance [2]: ~70%
